Bioassay records from PubChem.
Rows were chosen to be rich in hits. Some 2.6% of all compounds tested hit in one or more screens of this group.
CHT allo act: CHT positive allosteric modulators, primary screen, cell-based, membrane potential dye, choline EC20 | B-score at 10 µM | High affinity choline transporter 1 (Homo sapiens), Q9GZV3 | CHT-expressing cells; stronger effect = higher value; LV-AA mutant CHT in HEK293 cells | 0.49% of 310,000 active;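 active = initial fluorescence not abnormally high and integrated response B-score, plate-corrected, over 3 SD above library mean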
Rad51 HR inh: human RAD51 strand exchange inhibitors, primary screen, biochemical, fluorescence; DNA repair protein RAD51 homolog 1 (Homo sapiens), Q06609; hRad51 DNA strand exchange, fluorescence dequenching; inhibition, % at 10 µM; 0.085% of 200,000 active; AID 1385, 2008;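 active = inhibition above 40% at the single screening dose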;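 note: 0% = DMSO control wells and 100% = blanks with heterologous ssDNA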
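Test system: preformed human Rad51 ssDNA filaments; also added: Donor/quencher-labelled 47-bp dsDNA substrate; doses: 10 µM final, single point; times: 37 °C 15-min filament assembly, 30-min compound preincubation, 15-min exchange; detection: FRET fluorescence dequenching, excitation 485 nm, emission 520 nm; read-out basis: Fluorescence-based percent inhibition, control- and blank-normalised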
KCC2 mod: KCC2 cotransporter modulators, thallium flux, primary screen, cell-based, HEK293 KCC2, FluoZin-2 fluorescence, MLSMR; 2.2% of 190,000 active; KCC2 cells, thallium flux FluoZin-2 fluorescence; B-score of Tl+ flux slope (higher = more flux/activation; lower = inhibition) at 10 µM; Solute carrier family 12 member 5 (Homo sapiens), Q9H2X9;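 active = thallium flux slope and its plate-corrected score both differing from the plate sample mean at a set confidence after two filtering rounds, in either direction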;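 note: slope of fluorescence scaled to starting intensity during 10 to 20 s after thallium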
Target sequence (Q9H2X9 whole entry, looked up): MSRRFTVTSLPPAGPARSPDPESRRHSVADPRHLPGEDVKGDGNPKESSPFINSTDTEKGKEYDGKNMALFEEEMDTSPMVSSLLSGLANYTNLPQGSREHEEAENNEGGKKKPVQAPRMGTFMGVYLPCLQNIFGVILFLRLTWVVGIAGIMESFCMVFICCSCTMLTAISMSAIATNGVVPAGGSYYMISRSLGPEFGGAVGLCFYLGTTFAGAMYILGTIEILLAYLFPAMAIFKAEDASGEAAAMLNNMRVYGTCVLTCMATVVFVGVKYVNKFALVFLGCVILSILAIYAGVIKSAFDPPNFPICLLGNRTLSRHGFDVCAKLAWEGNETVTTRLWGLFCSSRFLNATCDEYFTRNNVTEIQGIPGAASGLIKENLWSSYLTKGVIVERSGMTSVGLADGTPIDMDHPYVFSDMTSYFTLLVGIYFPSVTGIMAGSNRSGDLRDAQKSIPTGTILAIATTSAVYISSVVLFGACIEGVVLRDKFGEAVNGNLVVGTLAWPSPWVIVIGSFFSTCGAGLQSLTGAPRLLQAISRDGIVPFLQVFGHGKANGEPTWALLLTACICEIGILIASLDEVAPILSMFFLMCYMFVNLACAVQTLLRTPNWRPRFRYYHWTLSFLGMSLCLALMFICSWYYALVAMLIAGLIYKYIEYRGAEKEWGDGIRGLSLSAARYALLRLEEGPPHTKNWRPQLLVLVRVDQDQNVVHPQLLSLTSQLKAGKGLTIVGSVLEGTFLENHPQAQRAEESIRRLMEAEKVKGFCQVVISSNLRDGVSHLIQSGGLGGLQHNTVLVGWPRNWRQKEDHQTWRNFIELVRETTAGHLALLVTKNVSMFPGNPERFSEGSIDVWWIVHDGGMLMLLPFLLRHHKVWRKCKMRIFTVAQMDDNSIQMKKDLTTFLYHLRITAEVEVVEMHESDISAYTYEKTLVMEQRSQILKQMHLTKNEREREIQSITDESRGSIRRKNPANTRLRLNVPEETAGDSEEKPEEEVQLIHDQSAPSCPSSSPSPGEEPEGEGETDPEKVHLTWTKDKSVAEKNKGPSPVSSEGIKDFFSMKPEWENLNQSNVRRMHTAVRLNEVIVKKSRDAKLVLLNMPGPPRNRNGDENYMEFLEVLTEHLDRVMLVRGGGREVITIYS
CHT block: inhibitors of human choline transporter CHT | High affinity choline transporter 1 (Homo sapiens), Q9GZV3 | CHT-expressing cells, membrane potential dye, choline response; stronger effect = lower value | B-score at 10 µM | 0.86% of 310,000 active | AID 488975, 2010;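 active = B-score over 3 SD under the library average, and starting fluorescence ratio not unusually high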;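 note: choline stimulus applied at its EC90 after an EC20 pre-addition; B-score computed on integrated fluorescence ratio after choline addition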
KCC2 sec1: KCC2 modulators in sodium-free buffer, confirmation, cell-based, HEK293 KCC2, thallium flux, secondary assay | shares compounds with KCC2 mod | FluoZin2 fluorescence; stronger effect = higher value | normalised thallium flux (F/F0 slope) at 10 µM | 15% of 3,700 active;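 active = thallium flux slope above the same plate's solvent-only control mean plus 3 SD; inconclusive = the two replicate wells disagree; inactive = no significant difference from solvent-only control wells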
KCC2 bumet counter: thallium flux persisting under bumetanide in KCC2 cells, confirmation, counter-screen for KCC2 modulator project, cell-based, HEK293 KCC2, FluoZin2, secondary assay 3; normalized thallium flux at 10 µM; HEK293-KCC2 + bumetanide/ouabain; stronger effect = higher value; shares compounds with KCC2 mod; AID 1714, 2009; 49% of 3,700 active;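 active = thallium entry rate above the same plate's blocked-transporter control wells by more than 3 SD; inconclusive = the two repeat wells disagree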;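 note: raw slope of fluorescence over initial fluorescence between 10 and 20 s after thallium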
KCC2 sec2: KCC2 modulators without ouabain present, confirmation, cell-based, HEK293 KCC2, thallium flux, FluoZin2, secondary assay 2; shares compounds with KCC2 mod; thallium flux FluoZin2 fluorescence; actives lie on both sides; F/F0 rise rate, 10–20 s post-thallium; normalized thallium flux at 10 µM; 23% of 3,700 active; AID 1715, 2009;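 active = thallium flux slope more than 3 SD above or below the plate's solvent-only control mean, mostly below; inconclusive = the two repeat wells disagreed; inactive = no significant shift from solvent-only controls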;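 note: raw slope with 0.1% DMSO as baseline and bumetanide as block control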
HEK counter1: thallium flux modulation in parental HEK cells, confirmation, counter-screen for KCC2 modulator project, cell-based, counterscreen 1. shares compounds with KCC2 mod. HEK293 parental cells, thallium flux FluoZin2, ouabain; baseline-ratio fluorescence slope, 10–20 s after thallium. thallium flux rate (normalised fluorescence) at 10 µM. 46% of 3,700 active. AID 1716, 2009;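 active = thallium flux rate significantly above the same plate's solvent-only control wells, beyond their mean plus 3 SD; inconclusive = the two replicate wells gave conflicting results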
KCC2 retest ouab: KCC2 inhibitors and activators, ouabain retest, confirmation, HEK-KCC2 cells. raw Tl+ flux slope (below DMSO = inhibition, above = activation) at 10 µM. AID 1717, 2009. 48% of 3,700 active. shares compounds with KCC2 mod. HEK293-KCC2, thallium flux FluoZin2 fluorescence; bidirectional: low = inhibitor, high = activator;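 active = thallium flux slope beyond 3 SD from same-plate DMSO control mean in most replicates, usually higher, sometimes lower; inconclusive = repeat tests gave conflicting results; inactive = no significant difference from controls in most replicates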;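 note: slope of initial-normalized fluorescence between seconds 10 and 20 after thallium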
HEK counter2: native HEK Tl+ uptake effects, second counter-screen – HEK cells, counterscreen 2, counter-screen for KCC2 modulator project, confirmation; shares compounds with KCC2 mod; HEK293 parental, thallium flux FluoZin-2 fluorescence slope; thallium flux slope at 10 µM; 33% of 3,700 active; AID 1718, 2009;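 active = thallium flux slope above the same plate's solvent-control mean plus 3 SD in both duplicate wells; inconclusive = duplicate wells that disagreed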;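 note: run without ouabain in cells lacking the KCC2 cotransporter; slope of fluorescence scaled to its starting value between 10 and 20 s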
* hit, by the source's call.

For NS(=O)(=O)c1cccc(NC(=O)COC(=O)CCCc2c[nH]c3ccccc23)c1 the results were CHT allo act inactive, Rad51 HR inh 6, KCC2 mod -0.051 and CHT block inactive.
Cc1ccccc1NC1=NC(=S)N(c2ccccc2)C12CCCCC2 was read as CHT allo act inactive, Rad51 HR inh -6, KCC2 mod 57*, CHT block inactive, KCC2 sec1 0.025*, KCC2 bumet counter 0.16*, KCC2 sec2 0.043*, HEK counter1 0.078*, KCC2 retest ouab 0.11* and HEK counter2 0.022*.
`CCCOc1ccc(C(=O)CCC(=O)OCC(=O)N2CC(=O)Nc3ccccc32)cc1` gave CHT allo act inactive, Rad51 HR inh 4, KCC2 mod 0.061 and CHT block inactive.
Screening C#CCN(CC=C)C(=O)CCc1nnc(COc2ccccc2)o1 returned CHT allo act inactive, Rad51 HR inh -1, KCC2 mod 0.14 and CHT block inactive.
COc1cc(NC(=O)Cn2ncc(Cl)c(Cl)c2=O)c(C)cc1[N+](=O)[O-] was read as KCC2 mod -5.1*, KCC2 sec1 0.0083, KCC2 bumet counter 0.0054, KCC2 sec2 0.033, HEK counter1 0.0059*, KCC2 retest ouab 0.017* and HEK counter2 0.01.
Screening CN1C/C(=C\c2ccc(N3CCOCC3)cc2)C(=O)/C(=C/c2ccc(N3CCOCC3)cc2)C1 returned CHT allo act inactive, KCC2 mod -9.2*, CHT block inactive, KCC2 sec1 0.0028*, KCC2 bumet counter -0.0007*, KCC2 sec2 0.017*, HEK counter1 0.0056*, KCC2 retest ouab 0.0075* and HEK counter2 inconclusive.
Screening Cc1cccc(NC(=S)NCCN2CCOCC2)c1 returned CHT allo act inactive, Rad51 HR inh 0, KCC2 mod 0.55 and CHT block inactive.
CN(C)/C=N/c1nc2nccc(-c3cccnc3)n2n1 was read as CHT allo act inactive, Rad51 HR inh 19, KCC2 mod 2.8 and CHT block inactive.
For Cc1nc(C(=O)NNC(=O)c2ccc(C(F)(F)F)cc2)cs1 the results were CHT allo act inactive, KCC2 mod 5.1*, CHT block inactive, KCC2 sec1 0.0092, KCC2 bumet counter 0.02*, KCC2 sec2 0.029, HEK counter1 0.01*, KCC2 retest ouab inconclusive and HEK counter2 inconclusive.
`CCCCNc1c2c(nc3c(-c4ccccc4)c(C)nn13)CCC2` gave CHT allo act inactive, Rad51 HR inh -2 and CHT block inactive.
